The record followed here is ChEMBL document CHEMBL1275580, “Antifungal susceptibilities among different serotypes of Cryptococcus gattii and Cryptococcus neoformans” (2009).

In brackets after ≈: the same amount, converted by molar mass. A value given as a limit tells only on which side of the number the result lay.

The term MIC denotes the smallest concentration in the dilution series that meets the test's criterion for growth inhibition. The MIC50 is an inhibitory concentration at the 50% level, which refers to growth in some studies and to a panel of isolates in others. Read a low MIC50 as higher susceptibility. A word on the MIC90: it is the lowest concentration that inhibits either 90% of growth or 90% of the strains tested, depending on the study.

Assay [1] has as its system Cryptococcus neoformans. Kind of assay: Antifungal activity against Cryptococcus neoformans serotype AD after 72 hrs by broth microdilution method. The class given is functional. In outline: (§1)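 Isolates subcultured at least twice on Sabouraud dextrose agar; serotype assigned by multiplex PCR, species confirmed on canavanine-glycine-bromothymol blue medium. CLSI M27-A2 broth microdilution in RPMI 1640 buffered to pH 7.0 with MOPS, inoculum 0.5 × 10^3 to 2.5 × 10^3 cells/ml, 35°C. Final drug ranges were 0.015–8 or 0.25–64 μg/ml depending on agent. MIC read at 72 h as 50% turbidity reduction versus growth control, or as 100% inhibition for the polyene. C. krusei ATCC 6258 and C. parapsilosis ATCC 22019 served as QC strains.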
On the technique in general: Broth dilution looks for growth in wells or tubes with falling amounts of substance.

The subject of assay [2] is Cryptococcus gattii species complex. Kind of assay: Antifungal activity against Cryptococcus gattii serotype B after 72 hrs by broth microdilution method. The class given is functional, Cryptococcus bacillisporus. In outline: (§2)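 Isolates subcultured at least twice on Sabouraud dextrose agar; serotype by multiplex PCR, species confirmed on canavanine-glycine-bromothymol blue medium. CLSI M27-A2 broth microdilution in RPMI 1640 with MOPS, pH 7.0. Inoculum 0.5–2.5 × 10^3 cells/ml, 35°C. Final drug range 0.015–8 or 0.25–64 μg/ml. MIC at 72 h read as 50% turbidity reduction versus growth control, or 100% inhibition for the polyene.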

Assay [3] shares this test system. Put plainly: Antifungal activity against Cryptococcus gattii after 72 hrs by broth microdilution method. The class given is functional, Cryptococcus bacillisporus. In a few lines:
as §2

The test system of assay [4] is Cryptococcus neoformans. Kind of assay: Antifungal activity against Cryptococcus neoformans serotype D after 72 hrs by broth microdilution method. It is filed as functional. In a few lines: as §1
In assay [5] the test system is Cryptococcus gattii species complex. Put plainly: Antifungal activity against Cryptococcus gattii serotype C after 72 hrs by broth microdilution method. The class given is functional, Cryptococcus bacillisporus. In a few lines: as §2
The test system of assay [6] is Cryptococcus neoformans. Kind of assay: Antifungal activity against Cryptococcus neoformans after 72 hrs by broth microdilution method. The class given is functional. In a few lines: as §1
Assay [7] concerns Cryptococcus neoformans. Put plainly: Antifungal activity against Cryptococcus neoformans serotype A after 72 hrs by broth microdilution method. The class given is functional. In a few lines: as §1

As for `C[C@@H](c1nc(-c2ccc(C#N)cc2)cs1)[C@](O)(Cn1cncn1)c1cc(F)ccc1F` [ISAVUCONAZOLE], the MIC in assay [1], in assay [4], in assay [5] and in assay [6] was less than 0.015 µg/mL each time. Also, the MIC50 in assay [1] was less than 0.015 µg/mL; in assay [2], 0.03 µg/mL (≈ 0.0686 µM); in assay [3], 0.03 µg/mL (≈ 0.0686 µM); in assay [4], less than 0.015 µg/mL; in assay [5], less than 0.015 µg/mL; in assay [6] it was less than 0.015 µg/mL. In assay [7], this compound returned an MIC50 of 0.03 µg/mL (≈ 0.0686 µM). Besides, the MIC90 was 0.03 µg/mL (≈ 0.0686 µM) in assay [1]; 0.06 µg/mL (≈ 0.137 µM) in assay [2]; 0.06 µg/mL (≈ 0.137 µM) in assay [3]; 0.03 µg/mL (≈ 0.0686 µM) in assay [4]; 0.03 µg/mL (≈ 0.0686 µM) in assay [5]; 0.06 µg/mL (≈ 0.137 µM) in assay [6]. This compound also showed an MIC90 in assay [7] of 0.125 µg/mL (≈ 0.286 µM).
Turning to `Nc1nc(=O)[nH]cc1F` [FLUCYTOSINE], the MIC50 was 4 µg/mL (≈ 31 µM) in assay [1]; 2 µg/mL (≈ 15.5 µM) in assay [2]; 2 µg/mL (≈ 15.5 µM) in assay [3]; 4 µg/mL (≈ 31 µM) in assay [4]; 2 µg/mL (≈ 15.5 µM) in assay [5]; 4 µg/mL (≈ 31 µM) in assay [6]. Also, the MIC50 in assay [7] stood at 4 µg/mL (≈ 31 µM). Also, the MIC90 in assay [1] is 8 µg/mL (≈ 62 µM); in assay [2], 4 µg/mL (≈ 31 µM); in assay [3], 8 µg/mL (≈ 62 µM); in assay [4] it was 8 µg/mL (≈ 62 µM); in assay [5], 8 µg/mL (≈ 62 µM); in assay [6], 8 µg/mL (≈ 62 µM). In assay [7], this compound registered an MIC90 of 4 µg/mL (≈ 31 µM).
In the case of `OC(Cn1cncn1)(Cn1cncn1)c1ccc(F)cc1F` [FLUCONAZOLE], the MIC50 in assay [1], in assay [2], in assay [3], in assay [5], in assay [6] and in assay [7] was 2 µg/mL (≈ 6.53 µM) each time. Also, the MIC90 stood at 4 µg/mL (≈ 13.1 µM) in assay [1]; 8 µg/mL (≈ 26.1 µM) in assay [2]; 8 µg/mL (≈ 26.1 µM) in assay [3]; 4 µg/mL (≈ 13.1 µM) in assay [5]; 4 µg/mL (≈ 13.1 µM) in assay [6]; 4 µg/mL (≈ 13.1 µM) in assay [7].
Take `C[C@@H]1[C@H](O)[C@@H](C)/C=C/C=C/C=C/C=C/C=C/C=C/C=C/[C@H](O[C@@H]2O[C@H](C)[C@@H](O)[C@H](N)[C@@H]2O)C[C@@H]2O[C@](O)(C[C@@H](O)C[C@@H](O)[C@H](O)CC[C@@H](O)C[C@@H](O)CC(=O)O[C@H]1C)C[C@H](O)[C@H]2C(=O)O` [AMPHOTERICIN B]: the MIC50 in assay [1], in assay [2], in assay [3], in assay [5], in assay [6] and in assay [7] was 0.25 µg/mL (≈ 0.271 µM) throughout. Besides, the MIC90 in assay [1] was found to be 0.25 µg/mL (≈ 0.271 µM); in assay [2], 0.25 µg/mL (≈ 0.271 µM); in assay [3] it was 0.25 µg/mL (≈ 0.271 µM); in assay [5] it was 0.5 µg/mL (≈ 0.541 µM); in assay [6], 0.5 µg/mL (≈ 0.541 µM); in assay [7], 0.5 µg/mL (≈ 0.541 µM).
On to `C[C@@H](c1ncncc1F)[C@](O)(Cn1cncn1)c1ccc(F)cc1F` [VORICONAZOLE], for which the MIC50 worked out at 0.06 µg/mL (≈ 0.172 µM) in assay [1]; 0.125 µg/mL (≈ 0.358 µM) in assay [2]; 0.125 µg/mL (≈ 0.358 µM) in assay [3]; 0.03 µg/mL (≈ 0.0859 µM) in assay [4]; 0.125 µg/mL (≈ 0.358 µM) in assay [5]; 0.06 µg/mL (≈ 0.172 µM) in assay [6]. Moreover, in assay [7], the MIC50 is 0.06 µg/mL (≈ 0.172 µM). Besides, the MIC90 was 0.125 µg/mL (≈ 0.358 µM) in assay [1]; 0.25 µg/mL (≈ 0.716 µM) in assay [2]; 0.25 µg/mL (≈ 0.716 µM) in assay [3]; 0.25 µg/mL (≈ 0.716 µM) in assay [4]; 0.25 µg/mL (≈ 0.716 µM) in assay [5]; 0.25 µg/mL (≈ 0.716 µM) in assay [6]. The compound further came in with an MIC90 in assay [7] of 0.25 µg/mL (≈ 0.716 µM).
As for `CC[C@@H]([C@H](C)O)n1ncn(-c2ccc(N3CCN(c4ccc(OC[C@@H]5CO[C@@](Cn6cncn6)(c6ccc(F)cc6F)C5)cc4)CC3)cc2)c1=O` [POSACONAZOLE], the MIC50 in assay [1] is 0.03 µg/mL (≈ 0.0428 µM); in assay [2], 0.03 µg/mL (≈ 0.0428 µM); in assay [3], 0.03 µg/mL (≈ 0.0428 µM); in assay [4] it was less than 0.015 µg/mL; in assay [5], 0.03 µg/mL (≈ 0.0428 µM); in assay [6], 0.03 µg/mL (≈ 0.0428 µM). Further, the MIC50 in assay [7] was determined as 0.06 µg/mL (≈ 0.0856 µM). Also, the MIC90 in assay [1] was found to be 0.06 µg/mL (≈ 0.0856 µM); in assay [2] it was 0.125 µg/mL (≈ 0.178 µM); in assay [3], 0.125 µg/mL (≈ 0.178 µM); in assay [4] it was 0.06 µg/mL (≈ 0.0856 µM); in assay [5], 0.06 µg/mL (≈ 0.0856 µM); in assay [6], 0.06 µg/mL (≈ 0.0856 µM). Moreover, the MIC90 in assay [7] was 0.25 µg/mL (≈ 0.357 µM). In assay [4], this compound yielded a minimal inhibitory concentration (MIC) of less than 0.015 µg/mL.
